Test results taken from ChEMBL document CHEMBL3396998, “Synthesis and antitubercular evaluation of 4-carbonyl piperazine substituted 1,3-benzothiazin-4-one derivatives” (Bioorg Med Chem Lett, 2015).
Converted amounts (≈) assume the structure as drawn.

Legend:
[1] = Aqueous solubility of the compound by HPLC method; assay type: physicochemical; settings: water
[2] = tested on: Mycobacterium tuberculosis; assay: Antitubercular activity against Mycobacterium tuberculosis H37Ra ATCC 25177 by MABA method; assay type: functional
[3] = Cytotoxicity against African green monkey Vero cells after 72 hrs by MTT assay; assay type: cell-based; settings: chlorocebus sabaeus
How it was run: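 Vero cells were exposed to each compound over a broad concentration range. Viability was read by MTT, and cytotoxicity was reported as IC50.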

[4] = Ratio of aqueous solubility of BTZ038 to aqueous solubility of the compound by HPLC method; assay type: physicochemical; settings: buffer
[5] = Ratio of aqueous solubility of PBTZ169 to aqueous solubility of the compound by HPLC method; assay type: physicochemical; settings: buffer

SMILES | solubility [1] [µg/mL] | MIC90 [2] [µM] | CC50 at 72 h [3] [µM] | Ratio [4] | Ratio [5]
O=C(c1ccc([N+](=O)[O-])cc1)N1CCN(c2nc(=O)c3cc(C(F)(F)F)cc([N+](=O)[O-])c3s2)CC1 | 1.67 (≈ 3.28 µM) | 0.063 (≈ 0.0321 µg/mL) | > 125 | – | –
O=C(c1ccccc1[N+](=O)[O-])N1CCN(c2nc(=O)c3cc(C(F)(F)F)cc([N+](=O)[O-])c3s2)CC1 | 2.15 (≈ 4.22 µM) | 0.13 (≈ 0.0662 µg/mL) | > 125 | – | –
O=C(c1ccc(C(F)(F)F)cc1)N1CCN(c2nc(=O)c3cc(C(F)(F)F)cc([N+](=O)[O-])c3s2)CC1 | 7.53 (≈ 14.1 µM) | 0.031 (≈ 0.0165 µg/mL) | > 125 | – | –
COc1ccc(CC(=O)N2CCN(c3nc(=O)c4cc(C(F)(F)F)cc([N+](=O)[O-])c4s3)CC2)cc1 | 2.72 (≈ 5.35 µM) | 0.13 (≈ 0.0661 µg/mL) | > 125 | – | –
COc1ccccc1C(=O)N1CCN(c2nc(=O)c3cc(C(F)(F)F)cc([N+](=O)[O-])c3s2)CC1 | 13.6 (≈ 27.4 µM) | 0.063 (≈ 0.0312 µg/mL) | > 125 | – | –
COc1cccc(C(=O)N2CCN(c3nc(=O)c4cc(C(F)(F)F)cc([N+](=O)[O-])c4s3)CC2)c1 | 0.91 (≈ 1.84 µM) | 0.031 (≈ 0.0153 µg/mL) | > 125 | – | –
COc1ccc(C(=O)N2CCN(c3nc(=O)c4cc(C(F)(F)F)cc([N+](=O)[O-])c4s3)CC2)cc1 | 0.22 (≈ 0.445 µM) | 0.13 (≈ 0.0643 µg/mL) | > 125 | – | –
Cc1ccc(C(=O)N2CCN(c3nc(=O)c4cc(C(F)(F)F)cc([N+](=O)[O-])c4s3)CC2)cc1 | 6.7 (≈ 14 µM) | 0.031 (≈ 0.0148 µg/mL) | > 125 | – | –
CCc1ccc(C(=O)N2CCN(c3nc(=O)c4cc(C(F)(F)F)cc([N+](=O)[O-])c4s3)CC2)cc1 | < 0.1 | 0.031 (≈ 0.0153 µg/mL) | > 125 | – | –
CC(C)(C)c1ccc(C(=O)N2CCN(c3nc(=O)c4cc(C(F)(F)F)cc([N+](=O)[O-])c4s3)CC2)cc1 | 1.25 (≈ 2.4 µM) | 0.016 (≈ 0.00833 µg/mL) | > 125 | – | –
O=C(c1ccccc1F)N1CCN(c2nc(=O)c3cc(C(F)(F)F)cc([N+](=O)[O-])c3s2)CC1 | 3.1 (≈ 6.43 µM) | 0.008 (≈ 0.00386 µg/mL) | > 125 | – | –
O=C(c1cccc(F)c1)N1CCN(c2nc(=O)c3cc(C(F)(F)F)cc([N+](=O)[O-])c3s2)CC1 | 0.2 (≈ 0.415 µM) | 0.016 (≈ 0.00772 µg/mL) | > 125 | – | –
O=C(c1ccc(F)cc1)N1CCN(c2nc(=O)c3cc(C(F)(F)F)cc([N+](=O)[O-])c3s2)CC1 | 1.69 (≈ 3.5 µM) | 0.031 (≈ 0.015 µg/mL) | > 125 | – | –
O=C(c1ccccc1Cl)N1CCN(c2nc(=O)c3cc(C(F)(F)F)cc([N+](=O)[O-])c3s2)CC1 | 8.18 (≈ 16.4 µM) | 0.016 (≈ 0.00798 µg/mL) | > 125 | – | –
O=C(c1ccc(Cl)cc1)N1CCN(c2nc(=O)c3cc(C(F)(F)F)cc([N+](=O)[O-])c3s2)CC1 | 5.19 (≈ 10.4 µM) | 0.016 (≈ 0.00798 µg/mL) | > 125 | – | –
O=C(C1CC1)N1CCN(c2nc(=O)c3cc(C(F)(F)F)cc([N+](=O)[O-])c3s2)CC1 | 52.9 (≈ 123 µM) | 0.13 (≈ 0.0557 µg/mL) | > 125 | – | –

SMILES | solubility [1] [µg/mL] | MIC90 [2] [µM] | CC50 at 72 h [3] [µM] | Ratio [4] | Ratio [5]
O=C(C1CCC1)N1CCN(c2nc(=O)c3cc(C(F)(F)F)cc([N+](=O)[O-])c3s2)CC1 | 39.3 (≈ 88.8 µM) | 0.031 (≈ 0.0137 µg/mL) | > 125 | – | –
O=C(C1CCCC1)N1CCN(c2nc(=O)c3cc(C(F)(F)F)cc([N+](=O)[O-])c3s2)CC1 | 5.34 (≈ 11.7 µM) | 0.016 (≈ 0.0073 µg/mL) | 120 | – | –
O=C(C1CCCCC1)N1CCN(c2nc(=O)c3cc(C(F)(F)F)cc([N+](=O)[O-])c3s2)CC1 | 3.24 (≈ 6.89 µM) | 0.031 (≈ 0.0146 µg/mL) | 88.7 | – | –
O=C(CC1CCCCC1)N1CCN(c2nc(=O)c3cc(C(F)(F)F)cc([N+](=O)[O-])c3s2)CC1 | 0.12 (≈ 0.248 µM) | 0.016 (≈ 0.00775 µg/mL) | > 125 | – | –
CC(C)(C)C1CCC(C(=O)N2CCN(c3nc(=O)c4cc(C(F)(F)F)cc([N+](=O)[O-])c4s3)CC2)CC1 (stereo not drawn) | < 0.1 | 0.004 (≈ 0.00211 µg/mL) | > 125 | – | –
O=C(N1CCN(c2nc(=O)c3cc(C(F)(F)F)cc([N+](=O)[O-])c3s2)CC1)C12CC3CC(CC(C3)C1)C2 | 2.95 (≈ 5.65 µM) | 0.031 (≈ 0.0162 µg/mL) | > 125 | – | –
CC(=O)N1CCN(c2nc(=O)c3cc(C(F)(F)F)cc([N+](=O)[O-])c3s2)CC1 | 83.9 (≈ 208 µM) | > 0.13 | > 125 | – | –
CCC(=O)N1CCN(c2nc(=O)c3cc(C(F)(F)F)cc([N+](=O)[O-])c3s2)CC1 | 3.29 (≈ 7.9 µM) | 0.016 (≈ 0.00666 µg/mL) | > 125 | – | –
CCCC(=O)N1CCN(c2nc(=O)c3cc(C(F)(F)F)cc([N+](=O)[O-])c3s2)CC1 | 2.46 (≈ 5.72 µM) | 0.13 (≈ 0.056 µg/mL) | > 125 | – | –
CCCCC(=O)N1CCN(c2nc(=O)c3cc(C(F)(F)F)cc([N+](=O)[O-])c3s2)CC1 | 42.5 (≈ 95.6 µM) | 0.031 (≈ 0.0138 µg/mL) | > 125 | – | –
CSCC(=O)N1CCN(c2nc(=O)c3cc(C(F)(F)F)cc([N+](=O)[O-])c3s2)CC1 | 15.2 (≈ 33.8 µM) | 0.13 (≈ 0.0583 µg/mL) | > 125 | – | –
CC(C)(C)C(=O)N1CCN(c2nc(=O)c3cc(C(F)(F)F)cc([N+](=O)[O-])c3s2)CC1 | 5.87 (≈ 13.2 µM) | 0.031 (≈ 0.0138 µg/mL) | > 125 | – | –
CC(C)CC(=O)N1CCN(c2nc(=O)c3cc(C(F)(F)F)cc([N+](=O)[O-])c3s2)CC1 | 66.3 (≈ 149 µM) | 0.031 (≈ 0.0138 µg/mL) | > 125 | – | –
CCC(C)C(=O)N1CCN(c2nc(=O)c3cc(C(F)(F)F)cc([N+](=O)[O-])c3s2)CC1 (stereo not drawn) | 104 (≈ 234 µM) | 0.008 (≈ 0.00356 µg/mL) | > 125 | 100 | 10
CC1COC2(CCN(c3nc(=O)c4cc(C(F)(F)F)cc([N+](=O)[O-])c4s3)CC2)O1 (racemic) | 0.94 (≈ 2.18 µM) | 0.004 (≈ 0.00173 µg/mL) | > 125 | – | –
O=c1nc(N2CCN(CC3CCCCC3)CC2)sc2c([N+](=O)[O-])cc(C(F)(F)F)cc12 [MACOZINONE] | 9.07 (≈ 19.9 µM) | < 0.004 | > 125 | – | –
